Values after ≈ are worked out from the molar mass of the structure shown.
How the values were obtained:
Streptococcus pneumoniae [1] = assay: Antimicrobial activity against Streptococcus pneumoniae 8 expressing inducible ermB after 20 hrs by agar dilution method; assay type: functional
Method in brief: (§1)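 Streptococci, H. influenzae and M. catarrhalis were precultured on blood agar plates. Suspensions of about 10⁶ CFU/ml were inoculated onto sensitivity disk agar supplemented with 5% horse blood and incubated at 37 °C for 20 h. MIC was read as the lowest drug concentration with no visible growth.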

Streptococcus pneumoniae [2] = assay: Antimicrobial activity against Streptococcus pneumoniae 9 expressing mefA after 20 hrs by agar dilution method; assay type: functional; method in brief: as §1
Streptococcus pneumoniae [3] = assay: Antimicrobial activity against Streptococcus pneumoniae 10 expressing mefA after 20 hrs by agar dilution method; assay type: functional; method in brief: as §1
Streptococcus pyogenes [4] = assay: Antimicrobial activity against drug-susceptible Streptococcus pyogenes 1 after 20 hrs by agar dilution method; assay type: functional; method in brief: as §1
Streptococcus pyogenes [5] = assay: Antimicrobial activity against Streptococcus pyogenes 3 expressing mefA after 20 hrs by agar dilution method; assay type: functional; method in brief: as §1
Moraxella catarrhalis [6] = assay: Antimicrobial activity against drug-susceptible Moraxella catarrhalis 1 after 20 hrs by agar dilution method; assay type: functional; method in brief: as §1
Moraxella catarrhalis [7] = assay: Antimicrobial activity against drug-susceptible Moraxella catarrhalis 2 after 20 hrs by agar dilution method; assay type: functional; method in brief: as §1
Haemophilus influenzae [8] = assay: Antimicrobial activity against drug-susceptible Haemophilus influenzae 1 after 20 hrs by agar dilution method; assay type: functional; method in brief: as §1
Haemophilus influenzae [9] = assay: Antimicrobial activity against drug-susceptible Haemophilus influenzae 2 after 20 hrs by agar dilution method; assay type: functional; method in brief: as §1
Haemophilus influenzae [10] = assay: Antimicrobial activity against drug-susceptible Haemophilus influenzae 3 after 20 hrs by agar dilution method; assay type: functional; method in brief: as §1
Haemophilus influenzae [11] = assay: Antimicrobial activity against drug-susceptible Haemophilus influenzae 4 after 20 hrs by agar dilution method; assay type: functional; method in brief: as §1
Staphylococcus aureus [12] = assay: Antimicrobial activity against drug-susceptible Staphylococcus aureus 209P JC-1 after 20 hrs by agar dilution method; assay type: functional
Method in brief: (§2)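 Agar dilution MIC. S. aureus seed culture was grown in sensitivity test broth. Cell suspension (about 10⁶ CFU/ml) was inoculated onto sensitivity disk agar with 5% horse blood and incubated at 37 °C for 20 h. MIC was the lowest drug concentration that prevented visible growth.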

Staphylococcus aureus [13] = assay: Antimicrobial activity against drug-susceptible Staphylococcus aureus 2 after 20 hrs by agar dilution method; assay type: functional; method in brief: as §2
Staphylococcus aureus [14] = assay: Antimicrobial activity against drug-susceptible Staphylococcus aureus 3 after 20 hrs by agar dilution method; assay type: functional; method in brief: as §2
Staphylococcus aureus [15] = assay: Antimicrobial activity against Staphylococcus aureus 5 expressing inducible ermB after 20 hrs by agar dilution method; assay type: functional; method in brief: as §2
Streptococcus pneumoniae [16] = assay: Antimicrobial activity against drug-susceptible Streptococcus pneumoniae DP1 Type1 after 20 hrs by agar dilution method; assay type: functional; method in brief: as §1
Streptococcus pneumoniae [17] = assay: Antimicrobial activity against drug-susceptible Streptococcus pneumoniae 2 after 20 hrs by agar dilution method; assay type: functional; method in brief: as §1
Streptococcus pneumoniae [18] = assay: Antimicrobial activity against drug-susceptible Streptococcus pneumoniae 3 after 20 hrs by agar dilution method; assay type: functional; method in brief: as §1
Streptococcus pneumoniae [19] = assay: Antimicrobial activity against Streptococcus pneumoniae 7 expressing inducible ermB after 20 hrs by agar dilution method; assay type: functional; method in brief: as §1
Staphylococcus aureus [20] = assay: Antimicrobial activity against Staphylococcus aureus 6 expressing inducible ermC after 20 hrs by agar dilution method
Streptococcus pneumoniae [21] = assay: Antimicrobial activity against Streptococcus pneumoniae 4 constitutively expressing ermB after 20 hrs by agar dilution method; assay type: functional; method in brief: as §1
Streptococcus pneumoniae [22] = assay: Antimicrobial activity against Streptococcus pneumoniae 5 constitutively expressing ermB/mefA after 20 hrs by agar dilution method; assay type: functional; method in brief: as §1
Streptococcus pneumoniae [23] = assay: Antimicrobial activity against Streptococcus pneumoniae 6 constitutively expressing ermB after 20 hrs by agar dilution method; assay type: functional; method in brief: as §1
Streptococcus pyogenes [24] = assay: Antimicrobial activity against Streptococcus pyogenes 2 constitutively expressing ermB after 20 hrs by agar dilution method; assay type: functional; method in brief: as §1
Staphylococcus aureus [25] = assay: Antimicrobial activity against Staphylococcus aureus 4 constitutively expressing ermA after 20 hrs by agar dilution method; assay type: functional; method in brief: as §2
[26] = Haemophilus influenzae, 20 h, read-out: MIC
[27] = Streptococcus pneumoniae, 20 h, read-out: MIC

MIC (Streptococcus pneumoniae [1]) [µg/mL] | MIC (Streptococcus pneumoniae [2]) [µg/mL] | MIC (Streptococcus pneumoniae [3]) [µg/mL] | MIC (Streptococcus pyogenes [4]) [µg/mL] | MIC (Streptococcus pyogenes [5]) [µg/mL] | MIC (Moraxella catarrhalis [6]) [µg/mL] | MIC (Moraxella catarrhalis [7]) [µg/mL] | MIC (Haemophilus influenzae [8]) [µg/mL] | MIC (Haemophilus influenzae [10]) [µg/mL] | MIC (Haemophilus influenzae [11]) [µg/mL] | MIC (Staphylococcus aureus [12]) [µg/mL] | MIC (Staphylococcus aureus [13]) [µg/mL] | MIC (Staphylococcus aureus [14]) [µg/mL] | MIC (Staphylococcus aureus [15]) [µg/mL] | MIC (Streptococcus pneumoniae [16]) [µg/mL] | MIC (Streptococcus pneumoniae [17]) [µg/mL] | MIC (Streptococcus pneumoniae [18]) [µg/mL] | MIC (Streptococcus pneumoniae [19]) [µg/mL] | MIC (Staphylococcus aureus [20]) [µg/mL] | MIC (Haemophilus influenzae [9]) [µg/mL] | Structure (SMILES) | other results
16 (≈ 16.2 µM) | 0.06 (≈ 0.0607 µM) | 0.06 (≈ 0.0607 µM) | 0.06 (≈ 0.0607 µM) | 0.25 (≈ 0.253 µM) | 1 (≈ 1.01 µM) | 1 (≈ 1.01 µM) | 16 (≈ 16.2 µM) | 8 (≈ 8.1 µM) | 8 (≈ 8.1 µM) | 0.25 (≈ 0.253 µM) | 0.5 (≈ 0.506 µM) | 0.25 (≈ 0.253 µM) | 0.25 (≈ 0.253 µM) | 0.015 (≈ 0.0152 µM) | 0.06 (≈ 0.0607 µM) | 0.03 (≈ 0.0304 µM) | 16 (≈ 16.2 µM) | 0.5 (≈ 0.506 µM) |  | CCOC(=O)[C@H]1[C@H](C)O[C@@H](O[C@H]2[C@H](N(C)C)[C@@H](O)[C@H](O[C@H]3[C@@H](CC=O)C[C@@H](C)[C@@H](O)CN(C)CC(CCCc4ccnc5ccccc45)CCOC(=O)C[C@@H](OC(=O)CC)[C@@H]3OC)O[C@@H]2C)C[C@@]1(C)O (stereo in doubt; form 2) | MIC (Haemophilus influenzae [9]; [26]): 2 µg/mL (≈ 2.02 µM)
32 (≈ 32.7 µM) |  |  | 0.06 (≈ 0.0613 µM) | 0.25 (≈ 0.256 µM) | 0.13 (≈ 0.133 µM) | 0.25 (≈ 0.256 µM) | 32 (≈ 32.7 µM) | 8 (≈ 8.18 µM) | 8 (≈ 8.18 µM) | 0.25 (≈ 0.256 µM) | 1 (≈ 1.02 µM) | 0.25 (≈ 0.256 µM) | 0.25 (≈ 0.256 µM) | 0.13 (≈ 0.133 µM) | 0.25 (≈ 0.256 µM) |  | 32 (≈ 32.7 µM) | 0.5 (≈ 0.511 µM) | 1 (≈ 1.02 µM) | CCOC(=O)[C@H]1[C@H](C)O[C@@H](O[C@H]2[C@H](N(C)C)[C@@H](O)[C@H](O[C@H]3[C@@H](CC=O)C[C@@H](C)[C@@H](O)CN(CCCCc4ccccc4)CCC(C)NC(=O)C[C@@H](OC(=O)CC)[C@@H]3OC)O[C@@H]2C)C[C@@]1(C)OC(C)=O (stereo in doubt; form 2) | 
128 (≈ 130 µM) | 0.06 (≈ 0.0608 µM) | 0.06 (≈ 0.0608 µM) | 0.13 (≈ 0.132 µM) | 0.5 (≈ 0.507 µM) | 2 (≈ 2.03 µM) | 2 (≈ 2.03 µM) | 64 (≈ 64.9 µM) | 16 (≈ 16.2 µM) | 16 (≈ 16.2 µM) | 0.25 (≈ 0.253 µM) | 0.5 (≈ 0.507 µM) | 0.25 (≈ 0.253 µM) | 0.25 (≈ 0.253 µM) | 0.015 (≈ 0.0152 µM) | 0.06 (≈ 0.0608 µM) | 0.03 (≈ 0.0304 µM) | 128 (≈ 130 µM) | 0.5 (≈ 0.507 µM) | 4 (≈ 4.06 µM) | CCOC(=O)[C@H]1[C@H](C)O[C@@H](O[C@H]2[C@H](N(C)C)[C@@H](O)[C@H](O[C@H]3[C@@H](CC=O)C[C@@H](C)[C@@H](O)CN(C)CC(/C=C/Cc4cnc5ccccc5c4)CCOC(=O)C[C@@H](OC(=O)CC)[C@@H]3OC)O[C@@H]2C)C[C@@]1(C)O (stereo in doubt; form 2) | MIC (Streptococcus pneumoniae [21]): >128 µg/mL; MIC (Streptococcus pneumoniae [22]): >128 µg/mL; MIC (Streptococcus pneumoniae [23]): >128 µg/mL
8 (≈ 8.11 µM) | 0.06 (≈ 0.0608 µM) | 0.06 (≈ 0.0608 µM) | 0.13 (≈ 0.132 µM) | 0.5 (≈ 0.507 µM) | 2 (≈ 2.03 µM) | 2 (≈ 2.03 µM) |  | 16 (≈ 16.2 µM) | 16 (≈ 16.2 µM) | 0.25 (≈ 0.253 µM) | 1 (≈ 1.01 µM) | 0.25 (≈ 0.253 µM) | 0.25 (≈ 0.253 µM) | 0.03 (≈ 0.0304 µM) | 0.06 (≈ 0.0608 µM) | 0.06 (≈ 0.0608 µM) | 8 (≈ 8.11 µM) | 0.5 (≈ 0.507 µM) |  | CCOC(=O)[C@H]1[C@H](C)O[C@@H](O[C@H]2[C@H](N(C)C)[C@@H](O)[C@H](O[C@H]3[C@@H](CC=O)C[C@@H](C)[C@@H](O)CN(C)CC(/C=C\Cc4ccnc5ccccc45)CCOC(=O)C[C@@H](OC(=O)CC)[C@@H]3OC)O[C@@H]2C)C[C@@]1(C)O (stereo in doubt; form 1) | MIC (Streptococcus pyogenes [24]): > 128 µg/mL; MIC (Haemophilus influenzae [8]; [26]): 64 µg/mL (≈ 64.9 µM); MIC (Staphylococcus aureus [25]): > 128 µg/mL; MIC (Streptococcus pneumoniae [21]; [27]): > 128 µg/mL; MIC (Streptococcus pneumoniae [22]; [27]): > 128 µg/mL; MIC (Streptococcus pneumoniae [23]; [27]): > 128 µg/mL

— ChEMBL document CHEMBL1151705, “Novel azalides derived from 16-membered macrolides. Part II: Isolation of the linear 9-formylcarboxylic acid and its sequential macrocyclization with an amino alcohol or an azidoamine” (2008)
